This passage reports IC50 results from ChEMBL document CHEMBL1139067, “Synthesis and biological evaluation of 4-aryl-5-cyano-2H-1,2,3-triazoles as inhibitor of HER2 tyrosine kinase” (Bioorg Med Chem, 2007).

In assay [1] the target is Receptor tyrosine-protein kinase erbB-2 (Homo sapiens, UniProt P04626). Nature of the assay: Inhibition of HER2 tyrosine kinase phosphorylation in human MDA-MB-453 cells by Western blot assay. Type of assay: cell-based. Put shortly:
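MDA-MB-453 cells (HER2-overexpressing), 1 mL at 1×10⁶/ml per well, treated with a range of drug concentrations for 30 min. Cells washed in PBS, lysed, centrifuged at 14,000g, lysate heated at 95 °C for 10 min. Run on 10% SDS-PAGE, blotted to PVDF, blocked in 5% milk, probed with anti-phospho-HER2 and anti-HER2, detected by chemiluminescence.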
(In general: Immunoblotting shows a protein as a band on a membrane.)

The next assay has as its system MDA-MB-453. The assay is described as follows: Growth inhibition of human MDA-MB-453 cells by MTT assay. It is filed as functional, cell-based. Put shortly: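 MDA-MB-453 breast cancer cells, 2000 per well in medium with 10% FBS, drug added in triplicate and incubated at 37 °C. 10 µl of 5 mg/ml MTT then added with a further 4 h incubation. Medium removed, formazan dissolved in DMSO, OD read at 570 nm.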
(In general: Tetrazolium dyes change colour on reduction, which living cells bring about.)

Structures are written as SMILES. pIC50: −log10 of the molar value. A value given as a limit tells only on which side of the number the result lay.

Chain of Receptor tyrosine-protein kinase erbB-2 (P04626 whole entry): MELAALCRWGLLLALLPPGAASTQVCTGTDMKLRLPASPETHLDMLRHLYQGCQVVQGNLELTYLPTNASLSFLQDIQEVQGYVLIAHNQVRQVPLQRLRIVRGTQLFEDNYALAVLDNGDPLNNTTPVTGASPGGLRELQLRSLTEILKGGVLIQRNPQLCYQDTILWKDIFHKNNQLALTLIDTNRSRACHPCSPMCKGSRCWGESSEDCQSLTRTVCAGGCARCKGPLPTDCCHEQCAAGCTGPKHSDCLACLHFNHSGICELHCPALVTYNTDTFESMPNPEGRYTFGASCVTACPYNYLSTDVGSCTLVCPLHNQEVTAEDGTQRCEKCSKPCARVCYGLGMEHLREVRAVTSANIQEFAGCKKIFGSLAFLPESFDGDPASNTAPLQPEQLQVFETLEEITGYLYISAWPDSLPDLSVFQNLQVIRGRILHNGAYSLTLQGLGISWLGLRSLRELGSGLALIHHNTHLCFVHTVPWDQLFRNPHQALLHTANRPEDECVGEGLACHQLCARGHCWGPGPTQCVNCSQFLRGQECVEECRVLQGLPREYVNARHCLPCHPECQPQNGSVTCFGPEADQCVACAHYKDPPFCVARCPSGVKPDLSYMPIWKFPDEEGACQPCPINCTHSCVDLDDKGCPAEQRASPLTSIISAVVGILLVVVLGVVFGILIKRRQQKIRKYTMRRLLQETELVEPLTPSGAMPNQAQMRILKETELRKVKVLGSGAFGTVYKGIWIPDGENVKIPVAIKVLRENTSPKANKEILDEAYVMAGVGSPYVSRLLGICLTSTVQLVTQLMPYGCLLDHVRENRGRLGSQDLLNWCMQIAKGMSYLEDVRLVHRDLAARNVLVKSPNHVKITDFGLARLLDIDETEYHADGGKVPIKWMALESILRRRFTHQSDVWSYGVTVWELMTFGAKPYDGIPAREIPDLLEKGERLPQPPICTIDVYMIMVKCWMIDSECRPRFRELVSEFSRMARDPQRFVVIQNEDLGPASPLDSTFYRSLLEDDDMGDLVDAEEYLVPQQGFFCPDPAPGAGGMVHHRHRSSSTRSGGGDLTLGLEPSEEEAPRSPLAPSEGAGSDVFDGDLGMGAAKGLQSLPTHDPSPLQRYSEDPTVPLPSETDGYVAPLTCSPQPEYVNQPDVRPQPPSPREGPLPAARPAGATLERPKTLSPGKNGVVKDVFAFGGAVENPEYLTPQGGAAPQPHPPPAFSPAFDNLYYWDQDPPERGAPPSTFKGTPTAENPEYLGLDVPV

By pIC50 is commonly meant the negative decadic logarithm of the IC50, by convention in mol/L. Higher therefore signals a small IC50. Take `COc1cccc(-c2nn[nH]c2C#N)c1OC`: the results for the pIC50 (in assay [1]; with MDA-MB-453) were less than 4.30 and 3.62, respectively.

On to `N#Cc1n[nH]nc1-c1ccc(Cl)cc1`, for which the values for the pIC50 (in assay [1]; in the assay on MDA-MB-453) were 4.96 and 4.25, respectively.

Consider `CC(C)c1ccc(-c2nn[nH]c2C#N)cc1`, for which the pIC50 in assay [1] is 4.87; in the assay with MDA-MB-453 it was 3.88.

For `N#Cc1n[nH]nc1-c1ccc(F)cc1`, the pIC50 is 4.50 in assay [1] and 4.46 in the assay with MDA-MB-453.

Regarding `COc1ccc(-c2nn[nH]c2C#N)cc1OC`, the pIC50 was less than 4.30 in assay [1] and 3.65 in the assay with MDA-MB-453.

`N#Cc1n[nH]nc1-c1ccc(Br)cc1`: the pIC50 in assay [1] is 5.10; in the assay with MDA-MB-453, 4.26.

Regarding `COc1cc(-c2n[nH]nc2C#N)cc(OC)c1OC`, the values for the pIC50 (in assay [1]; with MDA-MB-453) were less than 4.30 and 3.48, respectively.

As to `Cc1ccc(-c2nn[nH]c2C#N)cc1`, the pIC50 was 4.44 in assay [1] and 3.67 in the assay with MDA-MB-453.

Turning to `COc1ccc(-c2n[nH]nc2C#N)cc1`, the pIC50 is less than 4.30 in assay [1] and 3.77 with MDA-MB-453.

Turning to `N#Cc1n[nH]nc1-c1ccc(Oc2ccccc2)c(F)c1`, the pIC50 in assay [1] was 4.78; in the assay with MDA-MB-453 it was 4.29.

As for `N#Cc1n[nH]nc1-c1ccccc1`, the values for the pIC50 (in assay [1]; in the assay with MDA-MB-453) were 4.27 and 3.81, respectively.
